pEC50: −log10 of the molar value.
Tests used:
[1] = test system: Human immunodeficiency virus 1; assay: Antiviral activity against wild type HIV1 3B infected in human MT4 cells assessed as protection against virus-induced cytopathogenicity after 4 days by MTT assay; assay type: functional, organism-based; settings: Human immunodeficiency virus 1, 3B, MT4, 96 h
Method in brief: (§1)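 MT-4 cells at 1 × 10⁵ cells/mL infected at multiplicity of infection 0.02, then immediately plated onto serial dilutions of compound (DMSO stocks of 50 mM or higher). After 4 days at 37 °C, viable cells counted by MTT. […] Virus stocks titrated in MT-4 cells as CCID50.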

[2] = test system: Human immunodeficiency virus 2; assay: Antiviral activity against wild type HIV2 ROD infected in human MT4 cells assessed as protection against virus-induced cytopathogenicity after 4 days by MTT assay; assay type: functional, organism-based; settings: Human immunodeficiency virus 2, ISOLATE ROD, MT4, 96 h; method in brief: as §1
[3] = Cytotoxicity against human MT4 cells after 4 days by MTT assay; assay type: cell-based
Method in brief: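 Uninfected MT-4 cells were run in parallel with the antiviral plates and exposed to serial compound dilutions (DMSO stocks of 50 mM or higher) for 4 days at 37 °C. Viability was read by MTT.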

[4] = Selectivity index, CC50 for human MT4 cells to EC50 for wild type HIV1 3B; assay type: toxicity, cell-based; settings: read-out: Ratio CC50/EC50
Method in brief: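 Selectivity index is calculated as CC50 in uninfected MT-4 cells divided by EC50 against HIV-1 IIIB. Both come from parallel 4-day MTT readings at 37 °C, with infection at multiplicity of infection 0.02.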

[5] = test system: Human immunodeficiency virus 1; assay: Antiviral activity against HIV1 with reverse transcriptase K103N, Y181C mutant infected in human MT4 cells assessed as protection against virus-induced cytopathogenicity after 4 days by MTT assay; assay type: functional, organism-based; settings: Human immunodeficiency virus 1, MT4, 96 h
Method in brief: (§2)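 MT-4 cells at 1 × 10⁵ cells/mL were infected with the mutant HIV-1 at a multiplicity of infection of 0.02. Virus stocks were titred in MT-4 cells as CCID₅₀. Cells were plated at once onto serial compound dilutions, with DMSO stocks at 50 mM or higher. After 4 days at 37 °C, viable cells were counted by MTT. EC₅₀ is the concentration giving 50% protection from viral cytopathicity.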

[6] = test system: Human immunodeficiency virus 1; assay: Antiviral activity against wild type HIV1 LAI infected in human MT4 cells assessed as protection against virus-induced cytopathogenicity after 4 days by MTT assay; assay type: functional, organism-based; settings: Human immunodeficiency virus 1, LAI, MT4, 96 h
[7] = test system: Human immunodeficiency virus 1; assay: Antiviral activity against HIV1 with reverse transcriptase E138K mutant infected in human MT4 cells assessed as protection against virus-induced cytopathogenicity after 4 days by MTT assay; assay type: functional, organism-based; settings: Human immunodeficiency virus 1, MT4, 96 h; method in brief: as §2
[8] = test system: Human immunodeficiency virus 1; assay: Antiviral activity against HIV1 with reverse transcriptase L100I mutant infected in human MT4 cells assessed as protection against virus-induced cytopathogenicity after 4 days by MTT assay; assay type: functional, organism-based; settings: Human immunodeficiency virus 1, MT4, 96 h; method in brief: as §2
[9] = test system: Human immunodeficiency virus 1; assay: Antiviral activity against HIV1 with reverse transcriptase K103N mutant infected in human MT4 cells assessed as protection against virus-induced cytopathogenicity after 4 days by MTT assay; assay type: functional, organism-based; settings: Human immunodeficiency virus 1, MT4, 96 h
[10] = test system: Human immunodeficiency virus 1; assay: Antiviral activity against HIV1 with reverse transcriptase Y181C mutant infected in human MT4 cells assessed as protection against virus-induced cytopathogenicity after 4 days by MTT assay; assay type: functional, organism-based; settings: Human immunodeficiency virus 1, MT4, 96 h; method in brief: as §2
[11] = test system: Human immunodeficiency virus 1; assay: Antiviral activity against HIV1 with reverse transcriptase Y188L mutant infected in human MT4 cells assessed as protection against virus-induced cytopathogenicity after 4 days by MTT assay; assay type: functional, organism-based; settings: Human immunodeficiency virus 1, MT4, 96 h; method in brief: as §2
[12] = test system: Human immunodeficiency virus 1; assay: Antiviral activity against HIV1 with reverse transcriptase F227L, V106A mutant infected in human MT4 cells assessed as protection against virus-induced cytopathogenicity after 4 days by MTT assay; assay type: functional, organism-based; settings: Human immunodeficiency virus 1, MT4, 96 h; method in brief: as §2

## N#Cc1ccc(Nc2nc(Oc3ccccc3)c3ccccc3n2)cc1
[1]
  pEC50: 5.88
[2]
  pEC50: < 3.43
[3]
  CC50 at 96 h: 370 µM
[4]
  selectivity ratio: > 279

## Cc1ccccc1Oc1nc(Nc2ccc(C#N)cc2)nc2ccccc12
[1]
  pEC50: 7.24
[2]
  pEC50: < 3.45
[3]
  CC50 at 96 h: 355 µM
[4]
  selectivity ratio: > 6210

## Cc1cccc(Oc2nc(Nc3ccc(C#N)cc3)nc3ccccc23)c1
[1]
  pEC50: 6.08
[2]
  pEC50: < 3.45
[3]
  CC50 at 96 h: 355 µM
[4]
  selectivity ratio: > 436

## COc1ccccc1Oc1nc(Nc2ccc(C#N)cc2)nc2ccccc12
[1]
  pEC50: 6.92
[2]
  pEC50: < 4.59
[3]
  CC50 at 96 h: 150 µM
[4]
  selectivity ratio: 1260

## Cc1ccc(Oc2nc(Nc3ccc(C#N)cc3)nc3ccccc23)cc1
[1]
  pEC50: 6.98
[2]
  pEC50: < 4.07
[3]
  CC50 at 96 h: 87 µM
[4]
  selectivity ratio: 831

## N#Cc1ccc(Nc2nc(Oc3ccccc3Cl)c3ccccc3n2)cc1
[1]
  pEC50: 7.43
[2]
  pEC50: < 4.43
[3]
  CC50 at 96 h: 38 µM
[4]
  selectivity ratio: 982

## N#Cc1ccc(Nc2nc(Oc3ccc(F)cc3)c3ccccc3n2)cc1
[1]
  pEC50: 6.23
[2]
  pEC50: < 3.45
[3]
  CC50 at 96 h: > 351 µM
[4]
  selectivity ratio: > 607

## N#Cc1ccc(Nc2nc(Oc3ccc(Cl)cc3)c3ccccc3n2)cc1
[1]
  pEC50: 6.72
[2]
  pEC50: < 3.71
[3]
  CC50 at 96 h: 198 µM
[4]
  selectivity ratio: 1040

## N#Cc1ccc(Nc2nc(Oc3ccc(Br)cc3)c3ccccc3n2)cc1
[1]
  pEC50: 6.58
[2]
  pEC50: < 3.67
[3]
  CC50 at 96 h: 215 µM
[4]
  selectivity ratio: 810

## COc1ccc(Oc2nc(Nc3ccc(C#N)cc3)nc3ccccc23)cc1
[1]
  pEC50: 6.72
[2]
  pEC50: < 3.47
[5]
  pEC50: < 3.47
[3]
  CC50 at 96 h: 340 µM
[4]
  selectivity ratio: > 1790

## N#Cc1ccc(Nc2nc(Oc3ccc(Cl)cc3Cl)c3ccccc3n2)cc1
[1]
  pEC50: 7.64
[2]
  pEC50: < 4.51
[5]
  pEC50: < 4.51
[3]
  CC50 at 96 h: 32 µM
[4]
  selectivity ratio: 1410

## N#Cc1ccc(Nc2nc(Oc3c(Cl)cc(Cl)cc3Cl)c3ccccc3n2)cc1
[1]
  pEC50: 7.68
[2]
  pEC50: < 4.26
[5]
  pEC50: 5.82
[3]
  CC50 at 96 h: 56 µM
[4]
  selectivity ratio: 2630

## Cc1cccc(C)c1Oc1nc(Nc2ccc(C#N)cc2)nc2ccccc12
[1]
  pEC50: 7.64
[2]
  pEC50: ≤ 5.00
[5]
  pEC50: 6.28
[3]
  CC50 at 96 h: 35 µM
[4]
  selectivity ratio: 1510

## Cc1cc(C)c(Oc2nc(Nc3ccc(C#N)cc3)nc3ccccc23)c(C)c1
[1]
  pEC50: 7.96
[2]
  pEC50: < 4.47
[5]
  pEC50: 5.70
[3]
  CC50 at 96 h: > 34 µM
[4]
  selectivity ratio: > 3220

## Cc1cc(Br)cc(Br)c1Oc1nc(Nc2ccc(C#N)cc2)nc2ccccc12
[1]
  pEC50: 7.72
[2]
  pEC50: ≤ 4.85
[5]
  pEC50: 6.46
[3]
  CC50 at 96 h: 150 µM
[4]
  selectivity ratio: 7930

## Cc1cc(Br)c(Oc2nc(Nc3ccc(C#N)cc3)nc3ccccc23)c(Br)c1
[1]
  pEC50: 7.70
[2]
  pEC50: ≤ 5.34
[5]
  pEC50: 6.23
[3]
  CC50 at 96 h: 25 µM
[4]
  selectivity ratio: 1280

## N#Cc1ccc(Nc2nc(Oc3c(Br)cc(Br)cc3Br)c3ccccc3n2)cc1
[1]
  pEC50: 7.55
[2]
  pEC50: ≤ 5.07
[5]
  pEC50: 6.03
[3]
  CC50 at 96 h: 58 µM
[4]
  selectivity ratio: 2120

## CCOc1cc(C#N)cc(Cl)c1Oc1nc(Nc2ccc(C#N)cc2)nc2ccccc12
[1]
  pEC50: 8.12
[2]
  pEC50: < 4.68
[5]
  pEC50: 6.54
[3]
  CC50 at 96 h: 22 µM
[4]
  selectivity ratio: 2970

## COc1cc(C#N)ccc1Oc1nc(Nc2ccc(C#N)cc2)nc2ccccc12
[1]
  pEC50: 7.48
[2]
  pEC50: < 3.85
[5]
  pEC50: < 3.85
[3]
  CC50 at 96 h: ≥ 140 µM
[4]
  selectivity ratio: 64200

## COc1cc(C#N)cc(OC)c1Oc1nc(Nc2ccc(C#N)cc2)nc2ccccc12
[1]
  pEC50: 8.06
[2]
  pEC50: < 3.71
[5]
  pEC50: 6.04
[3]
  CC50 at 96 h: 194 µM
[4]
  selectivity ratio: 22000

## CCOc1cc(C#N)cc(OCC)c1Oc1nc(Nc2ccc(C#N)cc2)nc2ccccc12
[1]
  pEC50: 7.80
[2]
  pEC50: < 3.97
[5]
  pEC50: < 3.97
[3]
  CC50 at 96 h: 108 µM
[4]
  selectivity ratio: 6770

## CCCOc1cc(C#N)cc(OC)c1Oc1nc(Nc2ccc(C#N)cc2)nc2ccccc12
[1]
  pEC50: 7.89
[2]
  pEC50: < 5.28
[5]
  pEC50: < 5.28
[3]
  CC50 at 96 h: 5.2 µM
[4]
  selectivity ratio: 408

## CCCOc1cc(C#N)cc(OCC)c1Oc1nc(Nc2ccc(C#N)cc2)nc2ccccc12
[1]
  pEC50: 7.24
[2]
  pEC50: < 3.91
[5]
  pEC50: < 3.91
[3]
  CC50 at 96 h: 123 µM
[4]
  selectivity ratio: 2080

## Cc1cc(C#N)cc(C)c1Oc1nc(Nc2ccc(C#N)cc2)nc2ccc(Cl)cc12
[1]
  pEC50: 8.07
[2]
  pEC50: < 3.93
[5]
  pEC50: 6.15
[3]
  CC50 at 96 h: 117 µM
[4]
  selectivity ratio: 13800

## COc1cc(C#N)cc(Cl)c1Oc1nc(Nc2ccc(C#N)cc2)nc2ccccc12
[1]
  pEC50: 8.33
[2]
  pEC50: < 3.66
[5]
  pEC50: 6.80
[3]
  CC50 at 96 h: 220 µM
[4]
  selectivity ratio: 46900
[6]
  pEC50: 8.27
[7]
  pEC50: 7.92
[8]
  pEC50: 6.96
[9]
  pEC50: ≥ 8.27
[10]
  pEC50: 7.31
[11]
  pEC50: 6.55
[12]
  pEC50: 6.33

## CC(C)Nc1cccnc1N1CCN(C(=O)c2cc3cc(NS(C)(=O)=O)ccc3[nH]2)CC1 [DELAVIRDINE]
[1]
  pEC50: 6.32
[5]
  pEC50: < 4.37
[3]
  CC50 at 96 h: > 43 µM
[4]
  selectivity ratio: > 92
[6]
  pEC50: 6.21
[7]
  pEC50: 6.25
[8]
  pEC50: 5.10
[9]
  pEC50: 5.19
[10]
  pEC50: 5.20
[11]
  pEC50: 5.19
[12]
  pEC50: 5.01

## O=C1Nc2ccc(Cl)cc2[C@@](C#CC2CC2)(C(F)(F)F)O1 [EFAVIRENZ]
[5]
  pEC50: 6.96
[3]
  CC50 at 96 h: ≥ 6.3 µM
[7]
  pEC50: 8.27
[8]
  pEC50: 7.49
[9]
  pEC50: 7.18
[10]
  pEC50: 8.24
[11]
  pEC50: 6.65
[12]
  pEC50: 6.98

## Cc1ccnc2c1NC(=O)c1cccnc1N2C1CC1 [NEVIRAPINE]
[1]
  pEC50: 5.88
[5]
  pEC50: ≤ 4.82
[3]
  CC50 at 96 h: ≥ 15 µM
[6]
  pEC50: 6.99
[7]
  pEC50: 6.79
[8]
  pEC50: 5.69
[10]
  pEC50: < 4.82
[11]
  pEC50: < 4.82
[12]
  pEC50: < 4.82

Source: ChEMBL document CHEMBL1177681, “Hybrid diarylbenzopyrimidine non-nucleoside reverse transcriptase inhibitors as promising new leads for improved anti-HIV-1 chemotherapy” (Bioorg Med Chem, 2010)
